The species named for test [1] is Homo sapiens. The experiment in a line: Selectivity ratio of Ki for delta opioid receptor (unknown origin) to Ki for kappa opioid receptor (unknown origin).
The target of test [2] is T1, Kappa-type opioid receptor (Homo sapiens, UniProt P41145). The experiment in a line: Displacement of [3H]U69593 from kappa opioid receptor (unknown origin). The procedure, abridged: (§1)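 Competition radioligand binding. Ki was determined against [3H]DAMGO for MOR, [3H]DADLE for DOR and […] for KOR. Values are the mean of three experiments, each run in duplicate.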
On the technique in general: In a radioligand displacement assay an active substance lowers the binding of a labelled ligand.

For test [3], the species on record is Homo sapiens. The experiment in a line: Selectivity ratio of Ki for mu opioid receptor (unknown origin) to Ki for kappa opioid receptor (unknown origin).
In test [4] the target is Delta-type opioid receptor (Homo sapiens, UniProt P41143). Description: Displacement of [3H]DADLE from delta opioid receptor (unknown origin). The essentials:
as §1

In a further test the target is Mu-type opioid receptor (Homo sapiens, UniProt P35372). The experiment in a line: Displacement of [3H]DAMGO from mu opioid receptor (unknown origin). The procedure, abridged: as §1
Test [5] deals with T1, Kappa-type opioid receptor. Description: Agonist activity at kappa opioid receptor in human HEK293 cells assessed as stimulation of Galphai signaling by cAMP assay. It is filed as functional, cell-based. The essentials: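 Live HEK293 cells carrying the cAMP biosensor GloSensor-22F. Galphai activation through KOR was read from the cAMP signal. EC50 reported as mean ± SD.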
(cAMP levels reflect the balance of adenylyl cyclase and phosphodiesterase activity.)

Where only a bound is given, the exact number is not on record here.

Chain of Delta-type opioid receptor (P41143 whole entry): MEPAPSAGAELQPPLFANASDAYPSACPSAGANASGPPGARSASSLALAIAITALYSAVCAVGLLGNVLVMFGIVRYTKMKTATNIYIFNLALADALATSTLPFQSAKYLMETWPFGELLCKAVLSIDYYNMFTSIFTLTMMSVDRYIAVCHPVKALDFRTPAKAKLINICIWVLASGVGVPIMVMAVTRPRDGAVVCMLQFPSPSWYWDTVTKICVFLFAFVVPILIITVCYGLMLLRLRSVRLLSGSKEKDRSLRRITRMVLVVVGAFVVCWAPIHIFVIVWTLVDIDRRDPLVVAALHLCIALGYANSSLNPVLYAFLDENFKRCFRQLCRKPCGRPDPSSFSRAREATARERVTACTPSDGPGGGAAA
T1 sequence (P41145 whole entry): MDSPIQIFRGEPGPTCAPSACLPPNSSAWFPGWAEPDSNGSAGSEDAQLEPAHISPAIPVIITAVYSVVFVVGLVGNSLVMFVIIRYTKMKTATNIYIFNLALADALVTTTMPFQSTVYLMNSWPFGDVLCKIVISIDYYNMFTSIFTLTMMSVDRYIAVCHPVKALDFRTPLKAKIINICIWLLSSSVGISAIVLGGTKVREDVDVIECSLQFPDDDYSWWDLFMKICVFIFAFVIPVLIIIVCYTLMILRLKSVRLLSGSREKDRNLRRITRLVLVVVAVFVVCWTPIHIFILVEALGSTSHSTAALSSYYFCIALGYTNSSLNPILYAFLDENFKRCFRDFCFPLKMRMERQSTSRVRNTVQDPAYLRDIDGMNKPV
Chain of Mu-type opioid receptor (P35372 whole entry): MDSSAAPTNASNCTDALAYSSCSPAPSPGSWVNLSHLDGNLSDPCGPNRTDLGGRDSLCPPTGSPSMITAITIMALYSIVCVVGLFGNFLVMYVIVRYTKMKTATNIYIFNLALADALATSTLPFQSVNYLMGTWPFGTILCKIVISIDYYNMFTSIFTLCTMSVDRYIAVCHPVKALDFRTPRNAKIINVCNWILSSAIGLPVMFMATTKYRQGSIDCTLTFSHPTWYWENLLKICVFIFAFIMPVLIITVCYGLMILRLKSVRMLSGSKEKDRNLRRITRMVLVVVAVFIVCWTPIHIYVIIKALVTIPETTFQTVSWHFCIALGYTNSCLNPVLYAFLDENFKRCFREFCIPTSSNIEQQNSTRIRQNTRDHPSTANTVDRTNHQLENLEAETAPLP

As a reminder, the Ki is the dissociation constant of the complex between target and ligand, obtained from inhibition or displacement. A higher Ki goes with a looser hold on the target. On to `COC(=O)CCCC(=O)O[C@H]1C[C@@H](C(=O)OC)[C@]2(C)CC[C@H]3C(=O)O[C@H](c4ccoc4)C[C@]3(C)[C@H]2C1=O`, for which the Ratio Ki in the test listed under Homo sapiens [1] was greater than 33; in the test filed under Homo sapiens [3], 16. Besides, the Ki in test [2] is 0.302 µM; in test [4], greater than 10 µM; on Mu-type opioid receptor, 5.01 µM.

`COC(=O)CCCCC(=O)O[C@H]1C[C@@H](C(=O)OC)[C@]2(C)CC[C@H]3C(=O)O[C@H](c4ccoc4)C[C@]3(C)[C@H]2C1=O`: the Ratio Ki in the test filed under Homo sapiens [1] was greater than 17. Also, the values for the inhibition constant (Ki) (in test [2]; in test [4]; at Mu-type opioid receptor) were 0.575 µM, greater than 10 µM and greater than 10 µM, respectively.

The EC50 is the concentration that produces a half-maximal response. Turning to `COC(=O)CCC(=O)O[C@H]1C[C@@H](C(=O)OC)[C@]2(C)CC[C@H]3C(=O)O[C@H](c4ccoc4)C[C@]3(C)[C@H]2C1=O`, the EC50 in test [5] stood at 0.855 µM. Further, in the test filed under Homo sapiens [1], the Ratio Ki was greater than 277. Further, the Ki was 0.036 µM in test [2], greater than 10 µM in test [4] and greater than 10 µM on Mu-type opioid receptor.

On to `COC(=O)[C@@H]1C[C@H](OC(=O)CSC#N)C(=O)[C@H]2[C@@]1(C)CC[C@H]1C(=O)O[C@H](c3ccoc3)C[C@]21C` [22-THIOCYANATOSALVINORIN A], for which the inhibitory constant (Ki) (in test [4]; on Mu-type opioid receptor) was greater than 10 µM throughout.

`CCOC(=O)CCC(=O)O[C@H]1C[C@@H](C(=O)OC)[C@]2(C)CC[C@H]3C(=O)O[C@H](c4ccoc4)C[C@]3(C)[C@H]2C1=O`: in the test filed under Homo sapiens [1], the Ratio Ki is greater than 23. The inhibitory constant (Ki) in test [2] was 0.437 µM; in test [4], greater than 10 µM; at Mu-type opioid receptor, greater than 10 µM.

With `COC(=O)[C@@H]1C[C@H](OC(=O)CCC(=O)O)C(=O)[C@H]2[C@@]1(C)CC[C@H]1C(=O)O[C@H](c3ccoc3)C[C@]21C`, the Ki in test [2] was 4.07 µM; in test [4], greater than 10 µM; on Mu-type opioid receptor it was greater than 10 µM.

As to `COC(=O)[C@@H]1C[C@H](O)C(=O)[C@H]2[C@@]1(C)CC[C@H]1C(=O)O[C@H](c3ccoc3)C[C@]21C` [SALVINORIN B], the Ki (in test [4]; on Mu-type opioid receptor) was greater than 10 µM each time.

For `COC(=O)[C@@H]1C[C@H](OC(=O)CC(=O)OC(C)(C)C)C(=O)[C@H]2[C@@]1(C)CC[C@H]1C(=O)O[C@H](c3ccoc3)C[C@]21C`, the Ratio Ki in the test listed under Homo sapiens [1] was greater than 67. The inhibition constant Ki in test [2] was 0.148 µM; in test [4], greater than 10 µM; on Mu-type opioid receptor, greater than 10 µM.

For `CCOC(=O)CC(=O)O[C@H]1C[C@@H](C(=O)OC)[C@]2(C)CC[C@H]3C(=O)O[C@H](c4ccoc4)C[C@]3(C)[C@H]2C1=O` [ETHYLSALVINORINB-2-O-MALONATE], in test [5], the EC50 was determined as 0.052 µM. Further, in the test filed under Homo sapiens [1], the Ratio Ki is greater than 476. In addition, the values for the Ki (in test [2]; in test [4]; on Mu-type opioid receptor) were 0.021 µM, greater than 10 µM and greater than 10 µM, respectively.

As for `COC(=O)[C@@H]1C[C@H](OC(=O)/C=C\C(=O)O)C(=O)[C@H]2[C@@]1(C)CC[C@H]1C(=O)O[C@H](c3ccoc3)C[C@]21C`, the Ratio Ki in the test filed under Homo sapiens [1] and in the test listed under Homo sapiens [3] was 1 in each case. For the same compound, the inhibition constant Ki (in test [2]; in test [4]; on Mu-type opioid receptor) was greater than 10 µM in each case.

For the compound `COC(=O)[C@@H]1C[C@H](OC(=O)CCCC(=O)O)C(=O)[C@H]2[C@@]1(C)CC[C@H]1C(=O)O[C@H](c3ccoc3)C[C@]21C`, the Ratio Ki in the test listed under Homo sapiens [1] was greater than 38; in the test filed under Homo sapiens [3] it was 17. Besides, the Ki in test [2] was 0.263 µM; in test [4], greater than 10 µM; at Mu-type opioid receptor, 4.57 µM.

`CCOC(=O)/C=C/C(=O)O[C@H]1C[C@@H](C(=O)OC)[C@]2(C)CC[C@H]3C(=O)O[C@H](c4ccoc4)C[C@]3(C)[C@H]2C1=O`: the Ratio Ki in the test filed under Homo sapiens [1] was greater than 23; in the test listed under Homo sapiens [3] it was 2. Moreover, the Ki in test [2] is 0.427 µM; in test [4] it was greater than 10 µM; at Mu-type opioid receptor, 0.724 µM.

Take `COC(=O)/C=C/C(=O)O[C@H]1C[C@@H](C(=O)OC)[C@]2(C)CC[C@H]3C(=O)O[C@H](c4ccoc4)C[C@]3(C)[C@H]2C1=O`: the EC50 in test [5] was found to be 0.07 µM. The Ratio Ki was greater than 256 in the test filed under Homo sapiens [1] and 18 in the test filed under Homo sapiens [3]. Also, the inhibition constant Ki is 0.039 µM in test [2], greater than 10 µM in test [4] and 0.711 µM on Mu-type opioid receptor.

With `COC(=O)[C@@H]1C[C@H](OC(=O)c2ccccc2C(=O)O)C(=O)[C@H]2[C@@]1(C)CC[C@H]1C(=O)O[C@H](c3ccoc3)C[C@]21C`, the Ratio Ki in the test listed under Homo sapiens [1] is greater than 4. In addition, the Ki in test [2] was 2.29 µM; in test [4] it was greater than 10 µM; on Mu-type opioid receptor, greater than 10 µM.

In the case of `COC(=O)CC(=O)O[C@H]1C[C@@H](C(=O)OC)[C@]2(C)CC[C@H]3C(=O)O[C@H](c4ccoc4)C[C@]3(C)[C@H]2C1=O`, in test [5], the 50% effective concentration (EC50) was 0.137 µM. In the test listed under Homo sapiens [1], the Ratio Ki was 2160. In addition, the Ki in test [2] is 0.002 µM; in test [4], 4.32 µM; on Mu-type opioid receptor it was greater than 10 µM.

These data come from ChEMBL document CHEMBL2380279 (Bioorg Med Chem Lett, 2013).
